A short description of data set [1]: In vivo antitumor efficacy in nude mice by injecting a dose of 25 mg/kg, as HCl salt in saline solution, iv and the total drug exposure was determined. (0-24hr). The format is ADME, organism-based. Further details: time < 24 hr, dose 25 mg/kg, route intravenous. As to conditions: mouse.
Data set [2] can be described thus: Bioavailability in cynomolgus monkey (dose 25 mg/kg i.v.). As to conditions: in vivo, iv. The format is ADME, organism-based, Macaca fascicularis. The method in brief:
(§1)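 Serum pharmacokinetics in nude mice or cynomolgus monkeys after oral (po) or iv dosing. Compounds were given as hydrochloride salts in 20% HPβCD unless otherwise noted. Other formulations were the hydrochloride salt in saline, the micronized free base in 20% HPβCD or corn oil (po) with saline for iv, or the hydrochloride salt in 0.4% methyl cellulose (po).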

The nature of data set [3]: (§2) In vivo antitumor efficacy in cynomolgus monkeys by injecting a dose of 25 mg/kg, as HCl salt in saline solution, iv and the serum half-life was determined. It counts as ADME, organism-based, Macaca fascicularis. Set-up: dose 25 mg/kg, route intravenous. As to conditions: cynomolgus monkey, serum. The method in brief:
as §1

Data set [4] deals with Cynomolgus monkey. The data set is described as §2. It counts as ADME, organism-based, Macaca fascicularis. Further details: dose 25 mg/kg, route intravenous. As to conditions: in vivo. The method in brief:
as §1

Data set [5] can be described thus: In vivo antitumor efficacy in cynomolgus monkeys by injecting a dose of 25 mg/kg, as HCl salt in saline solution, iv and the total drug exposure was determined. (0-8 hr). Set-up: time < 8 hr, dose 25 mg/kg, route intravenous. The format is ADME, organism-based, Macaca fascicularis. As to conditions: cynomolgus monkey. The method in brief:
as §1

For data set [6], the system named is Cynomolgus monkey. Put plainly: (§3) In vivo antitumor efficacy in cynomolgus monkeys by injecting a dose of 25 mg/kg, as HCl salt in saline solution, perorally and the maximum drug concentration was determined. As to conditions: po. Further details: dose 25 mg/kg, route oral. It counts as ADME, organism-based, Macaca fascicularis. The method in brief:
as §1

Data set [7] in a line: In vivo antitumor efficacy in nude mice by injecting a dose of 25 mg/kg, as HCl salt in saline solution, iv and the serum half-life was determined. It counts as ADME, organism-based. Further details: dose 25 mg/kg, route intravenous. As to conditions: mouse.
Data set [8] in a line: (§4) In vivo antitumor efficacy in cynomolgus monkeys by injecting a dose of 25 mg/kg, as the micronised free base in corn oil, perorally and the total drug exposure was determined (0-8 hr). As to conditions: cynomolgus monkey, po. Set-up: time < 8 hr, dose 25 mg/kg, route oral. It counts as ADME, organism-based, Macaca fascicularis. The method in brief:
as §1

In data set [9] the test system is Cynomolgus monkey. Described as §4. It counts as ADME, organism-based, Macaca fascicularis. Further details: time < 8 hr, dose 25 mg/kg, route oral. As to conditions: po, 8 h. The method in brief: as §1
For data set [10], the target named is geranylgeranyltransferase type-I (Rattus norvegicus, UniProt P53610+Q04631). Put plainly: Inhibition of rat Geranylgeranyl transferase (GGPT). The format is protein-complex assay.
The nature of data set [11]: Oral bioavailability in mouse (nude) (dose 25 mg/kg i.v.). It counts as ADME, organism-based. As to conditions: in vivo.
A short description of data set [12]: In vivo antitumor efficacy in nude mice by injecting a dose of 25 mg/kg, as HCl salt in saline solution, perorally and the total drug exposure was determined (0-24hr). It counts as ADME, organism-based. Set-up: time < 24 hr, dose 25 mg/kg, route oral. As to conditions: mouse, po.
Data set [13] relates to Mus musculus. Kind of data set: In vivo antitumor efficacy in nude mice by injecting a dose of 25 mg/kg, as HCl salt in saline solution, perorally and the duration of action was reported. It counts as ADME, organism-based. Set-up: dose 25 mg/kg, route oral. As to conditions: po.
The nature of data set [14]: (§5) Maximal plasma concentration in nude mice after 25 mg/kg oral dose. As to conditions: mouse. It counts as ADME, organism-based. Further details: dose 25 mg/kg, route oral.
The subject of data set [15] is Mus musculus. Put plainly: In vivo antitumor efficacy in nude mice by injecting a dose of 25 mg/kg, as HCl salt in solution, perorally and the total drug exposure was determined (0-24hr). Set-up: time < 24 hr, dose 25 mg/kg, route oral. It counts as ADME, organism-based. As to conditions: po.
Data set [16] is described as follows: In vivo antitumor efficacy in nude mice by injecting a dose of 25 mg/kg, as HCl salt in solution, iv and the total drug exposure was determined. (0-24hr). The format is ADME, organism-based. Further details: time < 24 hr, dose 25 mg/kg, route intravenous. As to conditions: mouse.
Data set [17] can be described thus: as §3. The format is ADME, organism-based, Macaca fascicularis. As to conditions: cynomolgus monkey, po. Further details: dose 25 mg/kg, route oral. The method in brief: as §1
Data set [18] in a line: Oral bioavailability in mouse (nude) (dose of 25 mg/kg). It counts as ADME, organism-based. As to conditions: in vivo. The method in brief: as §1
Data set [19] can be described thus: as §5. Set-up: dose 25 mg/kg, route oral. It counts as ADME, organism-based. As to conditions: mouse. This is another data set of the same source.
Data set [20] is described as follows: In vivo antitumor efficacy in cynomolgus monkeys by injecting a dose of 25 mg/kg, as HCl salt in saline solution, perorally and the total drug exposure was determined (0-8 hr). As to conditions: cynomolgus monkey, po. It counts as ADME, organism-based, Macaca fascicularis. Further details: time < 8 hr, dose 25 mg/kg, route oral. The method in brief:
(§6)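 Cynomolgus monkeys; hydrochloride salt in saline iv, or compound given po (as hydrochloride, as micronized free base in corn oil, or as hydrochloride in 0.4% methyl cellulose, depending on compound).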

The test system of data set [21] is Mus musculus. Put plainly: In vivo antitumor efficacy in nude mice by injecting a dose of 25 mg/kg, as HCl salt in saline solution, perorally and the total drug exposure was determined. As to conditions: po. Further details: dose 25 mg/kg, route oral. It counts as ADME, organism-based.
Data set [22] is described as follows: In vivo antitumor efficacy in nude mice by injecting a dose of 25 mg/kg, as HCl salt in saline solution, iv and the total drug exposure was determined. Further details: dose 25 mg/kg, route intravenous. As to conditions: mouse. The format is ADME, organism-based.
Data set [23] in a line: In vivo antitumor efficacy in nude mice by injecting a dose of 25 mg/kg, as HCl salt in solution, iv and the serum half-life was determined. The format is ADME, organism-based. Set-up: dose 25 mg/kg, route intravenous. As to conditions: mouse.
For data set [24], the system named is Cynomolgus monkey. Put plainly: In vivo antitumor efficacy in cynomolgus monkeys by injecting a dose of 10 mg/kg, as HCl salt in saline solution, perorally and the duration of action was reported. The format is ADME, organism-based, Macaca fascicularis. Set-up: dose 10 mg/kg, route oral. As to conditions: po. The method in brief: as §6
For data set [25], the target named is T1, Protein farnesyltransferase (Homo sapiens, UniProt P49354+P49356). Kind of data set: In vitro inhibition of farnesyltransferase farnesylation of the H-ras oncogene. The format is protein-complex assay.
The target of data set [26] is T1, Protein farnesyltransferase. Kind of data set: Inhibition of Farnesyltransferase from Ras-CVLS or Ras-CVLL in Cos-7 monkey kidney cells. The format is cell-based, Chlorocebus aethiops.
Data set [27] in a line: In vivo antitumor efficacy in nude mice by injecting a dose of 25 mg/kg iv and serum half-life was determined. The format is ADME, organism-based. Set-up: dose 25 mg/kg, route intravenous. As to conditions: mouse. The method in brief:
as §1

Data set [28] in a line: as §5. The format is ADME, organism-based. Further details: dose 25 mg/kg, route oral. As to conditions: mouse. The method in brief:
as §1
This is another data set of the same source.

The nature of data set [29]: In vivo antitumor efficacy in nude mice after peroral dose of 25 mg/kg expressed as Area under the curve. It counts as ADME, organism-based. Set-up: dose 25 mg/kg, route oral. As to conditions: mouse, po. The method in brief:
as §1

Data set [30] is described as follows: In vivo antitumor efficacy peroral dose of 25 mg/kg expressed as duration for which compound was present above IC50. Set-up: dose 25 mg/kg, route oral. As to conditions: po. It counts as ADME, organism-based. The method in brief: as §1
Data set [31] in a line: In vivo antitumor efficacy in nude mice 0-24 hr after peroral dose of 25 mg/kg expressed as Area under the curve. It counts as ADME, organism-based. Set-up: time < 24 hr, dose 25 mg/kg, route oral. As to conditions: nude, mouse, po. The method in brief:
as §1

For orientation: bioavailability means dose-corrected exposure relative to a reference, in per cent. A word on the half-life: it is how long it takes for the measured level to halve. By Cmax is commonly meant the maximum level reached in the sampled fluid or tissue. The term pIC50 denotes the IC50 on a negative log10 scale, so that one unit is a factor of ten.

Structures are written as SMILES. pIC50: −log10 of the molar value. Several values for one entry are separate records, joined by “and”; a condition that tells them apart may be missing. Identical values can stand only once.

As to `O=C(Cc1cccnc1)N1CCN(C2c3ccc(Cl)cc3CCc3cccnc32)CC1` (stereo not drawn), the AUC at 24 h in data set [1] was 1100 ng·h/mL; in [12] it was 400 ng·h/mL. Further, the F in [2] amounted to 1.4%. Further, the bioavailability in data set [2] was 2.2%; in data set [11], 36%. For the same compound, the half-life was 1.5 h in [3] and 0.2 h in data set [7]. Besides, the T1/2 in the data set on Cynomolgus monkey [4] was found to be 1.5 h. Moreover, the AUC at 8 h in [5] was determined as 48600 ng·h/mL; in [8], 450 ng·h/mL. The Cmax in the data set on Cynomolgus monkey [6] was 290 nM and 110 nM; in data set [14] it was 3900 nM. In the data set on Cynomolgus monkey [9], the AUC is reported as 1.07 uh ml-1. Further, in data set [10], the negative logarithm of the IC50 (pIC50) was less than 4.34. Further, in the data set with Mus musculus [13], the “Time above IC50” value was 0.3 h.

As to `CN1CCC(CC(=O)N2CCN(C3c4ccc(Cl)cc4CCc4cc(Br)cnc43)CC2)CC1` (stereo not drawn), the AUC in the data set with Mus musculus [15] stood at 18.4 uh ml-1; with Mus musculus [21], 39 uh ml-1; in data set [22], 32900 ng·h/mL. Also, in data set [16], the AUC at 24 h amounted to 40600 ng·h/mL. The peak concentration (Cmax) in [17] came to 1500 nM; in data set [19] it was 4000 nM; in data set [14], 30000 nM. Moreover, the half-life in data set [7] was 8.5 h; in data set [23] it was 8.3 h. The values for the bioavailability in [18] and in data set [11] were 45% and 100%, respectively. In data set [20], the AUC at 8 h turned out to be 37200 ng·h/mL. The compound further gave a negative logarithm of the IC50 (pIC50) in data set [10] of less than 4.42. For the same compound, the “Time above IC50” value in the data set on Cynomolgus monkey [24] came out at 72 h.

As to `O=C(Cc1ccncc1)N1CCN(C2c3ccc(Cl)cc3CCc3cc(Br)cnc32)CC1` (stereo not drawn), the results for the pIC50 in data set [25], in data set [26] and in [10] were 7.92, 6.42 and less than 4.41, respectively. The same compound gave a half-life in [27] of 0.74 h. In data set [28], this compound had a Cmax of 900 nM. Also, in [29], the AUC was found to be 1100 ng·h/mL. Further, the “Time above IC50” value in data set [30] is 6 h. In data set [31], the AUC at 24 h was found to be 1100 ng·h/mL. For the same compound, the bioavailability in [18] came out at 20.8%.

Values taken from ChEMBL document CHEMBL1131493, “Inhibitors of farnesyl protein transferase. 4-Amido, 4-carbamoyl, and 4-carboxamido derivatives of 1-(8-chloro-6,11-dihydro-5H-benzo[5,6]- cyclohepta[1,2-b]pyridin-11-yl)piperazine and 1-(3-bromo-8-chloro-6,11- dihydro-5H-benzo[5,6]cyclohepta[1,2-b]pyridin-11-yl)piperazine” (J Med Chem, 1998).
